Common to all, as to assay type: functional
Experiment [1] relates to Mus musculus. Briefly: The homovanillic acid (HVA) levels in mouse brain at 10 mg/kg of dose. The procedure, abridged:
(§1)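 Mice dosed orally in 0.5% aqueous tragacanth; brains of five mice per compound pooled. Homovanillic acid measured in brain extracts and reported as brain level.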

Experiment [2] relates to Canis familiaris. Briefly: Inhibition of apomorphine induced emesis in dogs at 1 mg/kg of dose. To be noted: Canis lupus familiaris. The procedure, abridged: (§2)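 Beagle dogs (10-15 kg), groups of three, given compound po in a gelatin capsule; 2 h later apomorphine hydrochloride 0.3 mg/kg sc. Vomiting counted for 1 h; mean inhibition as percent of control. ED50 is the dose giving 50% inhibition of emesis, by Litchfield-Wilcoxon.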

The subject of experiment [3] is Mus musculus. Briefly: Exploratory activity of mice determined by an antimex activity meter, 100 mg/kg of dose was administered perorally. To be noted: route oral. In short, it runs like this: (§3)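 Male Std-ddY mice (20-25 g), five per dose; compound in 0.5% aqueous tragacanth given orally. Two hours later each mouse placed in an Animex activity meter cage and locomotor activity counted for 3 min. Mean suppression expressed as percent inhibition of control; ED50 by Litchfield-Wilcoxon.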

Experiment [4] relates to Mus musculus. Briefly: Antitremorine activity(TRM) of mice after peroral administration of 100 mg/kg of compound; Slight inhibition (31-50%). To be noted: route oral.
Experiment [5] deals with Canis familiaris. Briefly: Inhibition of apomorphine induced emesis in dogs when administered perorally. To be noted: Canis lupus familiaris, po. The procedure, abridged:
as §2

Experiment [6] relates to Mus musculus. Nature of the experiment: Concentration of compound that causes catalepsy in the mice when administered perorally. To be noted: po. The procedure, abridged:
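Male Std-ddY mice were dosed orally, vehicle 0.5% aqueous tragacanth. At 2 h, forepaws were placed on a rod 4.5 cm high. Failure to remove the paws within 30 s in three successive trials was scored cataleptic. ED50 was the dose giving catalepsy in 50% of mice (Litchfield-Wilcoxon).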

For experiment [7], the system named is Mus musculus. Nature of the experiment: Exploratory activity of mice determined by an antimex activity meter, 10 mg/kg of dose was administered perorally. To be noted: route oral.
Experiment [8] relates to Rattus norvegicus. Briefly: Inhibition of self-stimulation response in rats when administered perorally. To be noted: po. In short, it runs like this: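 Male Wistar HLA rats (300-400 g) with chronic electrodes in the lateral posterior hypothalamus, lever-pressing steadily at 50-100/min. Self-stimulation counted for 10 min before and 2 h after oral dosing. ED50 is the dose causing ≥50% rate inhibition in half the rats (Litchfield-Wilcoxon).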

In experiment [9] the test system is Mus musculus. Briefly: Concentration of compound that causes ptosis in the mice when administered perorally. To be noted: po. In short, it runs like this:
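Five male Std-ddY mice per group were dosed orally in 0.5% aqueous tragacanth. At 2 h, eyelid closure was scored macroscopically (8 open to 0 fully closed). Group mean scores formed a dose-response curve. ED50 was the dose reducing the mean score to 50%.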

Experiment [10] concerns Mus musculus. Nature of the experiment: Antiexploratory activity (EXPL) of mice determined by an antimex activity meter, 100 mg/kg of dose was administered perorally; potent inhibition. To be noted: route oral.
The test system of experiment [11] is Mus musculus. Nature of the experiment: The homovanillic acid (HVA) levels in mouse brain at 50 mg/kg of dose. The procedure, abridged:
as §1

Experiment [12] relates to Mus musculus. Nature of the experiment: 3,4 -Dihydroxy phenylacetic acid (DOPAC) levels in mouse brain at 10 mg/kg dose. The procedure, abridged: (§4)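 Male Std-ddY mice, 20-25 g, dosed orally with compound in 0.5% aqueous tragacanth. DOPAC was measured fluorometrically after purification by column chromatography on Sephadex G-10 and QAE-Sephadex. Brains from five mice per compound were pooled for each determination.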

Experiment [13] has as its system Mus musculus. Nature of the experiment: Antireserpine activity (RES) of mice after peroral administration of 100 mg/kg of compound; No inhibition. To be noted: route oral.
Experiment [14] deals with Mus musculus. Nature of the experiment: Exploratory activity of mice determined by an antimex activity meter, when administered perorally. To be noted: po. In short, it runs like this: as §3
The test system of experiment [15] is Mus musculus. Nature of the experiment: Inhibition of conditioned avoidance response in mice when administered perorally. To be noted: po. In short, it runs like this: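 One-way active avoidance in male Std-ddY mice in a dark/light two-compartment box. Mice trained to move to the lit side on a warning stimulus to escape floor shock; groups of 10 avoiding at >80% in 10 trials. Compound po in 0.5% tragacanth. ED50 is the dose halving avoidance rate (Litchfield-Wilcoxon).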

For experiment [16], the system named is Mus musculus. Nature of the experiment: 3,4 -Dihydroxy phenylacetic acid (DOPAC) levels in mouse brain at 50 mg/kg dose. In short, it runs like this:
as §4

The subject of experiment [17] is Mus musculus. Briefly: Antimaximal electroshock seizure (MES) activity in mice after peroral administration of 100 mg/kg of compound; 0/5. To be noted: route oral.
Experiment [18] relates to Mus musculus. Briefly: Antireserpine activity (RES) of mice after peroral administration of 100 mg/kg of compound; […]. To be noted: route oral.
In experiment [19] the test system is Mus musculus. Briefly: Antitremorine activity(TRM) of mice after peroral administration of 100 mg/kg of compound; No inhibition. To be noted: route oral.
Experiment [20] concerns Mus musculus. Nature of the experiment: Antiexploratory activity (EXPL) of mice determined by an antimex activity meter, 100 mg/kg of dose was administered perorally; No inhibition. To be noted: route oral.
Experiment [21] concerns Mus musculus. Nature of the experiment: Antiexploratory activity (EXPL) of mice determined by an antimex activity meter, 10 mg/kg of dose was administered perorally; Slight inhibition (31-50%). To be noted: route oral.
Experiment [22] deals with Mus musculus. Briefly: Antireserpine activity (RES) of mice after peroral administration of 50 mg/kg of compound; No inhibition. To be noted: route oral.
For experiment [23], the system named is Mus musculus. Briefly: Antiexploratory activity (EXPL) of mice determined by an antimex activity meter, 50 mg/kg of dose was administered perorally; potent inhibition. To be noted: route oral.
Experiment [24] concerns Mus musculus. Briefly: Exploratory activity of mice determined by an antimex activity meter, 50 mg/kg of dose was administered perorally. To be noted: Mus musculus, po. In short, it runs like this:
as §3

In experiment [25] the test system is Mus musculus. Nature of the experiment: Antitremorine activity(TRM) of mice after peroral administration of 10 mg/kg of compound; Slight inhibition (31-50%). To be noted: route oral.
Experiment [26] has as its system Mus musculus. Nature of the experiment: Antitremorine activity(TRM) of mice after peroral administration of 100 mg/kg of compound. To be noted: route oral.
The test system of experiment [27] is Mus musculus. Nature of the experiment: Antimaximal electroshock seizure (MES) activity in mice after peroral administration of 100 mg/kg of compound; 4/5. To be noted: route oral.
The subject of experiment [28] is Mus musculus. Nature of the experiment: Antimaximal electroshock seizure (MES) activity in mice after peroral administration of 10 mg/kg of compound; 0/5. To be noted: route oral.
Experiment [29] has as its system Mus musculus. Nature of the experiment: Antimaximal electroshock seizure activity was determined in mice when administered perorally. To be noted: po.
Experiment [30] relates to Mus musculus. Nature of the experiment: Antipentylene tetrazole activity was determined in mice when administered perorally. To be noted: po. In short, it runs like this: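 Groups of five male Std-ddY mice received compound orally in 0.5% tragacanth, then pentylenetetrazole 175 mg/kg ip. Blockade of the tonic extensor component scored as anticonvulsant. ED50 was the dose protecting 50% of animals (Litchfield-Wilcoxon).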

Experiment [31] has as its system Mus musculus. Nature of the experiment: Antimaximal electroshock seizure (MES) activity in mice after peroral administration of 100 mg/kg of compound; 5/5. To be noted: route oral.
Experiment [32] has as its system Mus musculus. Briefly: Antiexploratory activity (EXPL) of mice determined by an antimex activity meter,100 mg/kg of dose was administered perorally.
For experiment [33], the system named is Mus musculus. Briefly: Antitremorine activity(TRM) of mice after peroral administration of 100 mg/kg of compound; Moderate inhibition (51-71%). To be noted: route oral.

The structures appear in SMILES notation. A value given as a limit tells only on which side of the number the result lay.

For `Cl.Cl.OCCN1CCN(C2=Nc3ccccc3CC=C2c2ccc(Cl)cc2)CC1`, the Control came out at 265% in [1], 382% in [11], 186% in experiment [12] and 289% in experiment [16]. Also, the inhibition in vivo at 1 mg/kg in [2] is 95.5%. Moreover, the inhibition in vivo at 100 mg/kg was 57.3% in experiment [3], 31% in [4], more than 71% in [10] and less than 30% in experiment [13]. Further, the ED50 came to 0.19 mg/kg in experiment [5]; 66.8 mg/kg in experiment [6]; 25.4 mg/kg in experiment [8]; 88.7 mg/kg in [9]; 73.1 mg/kg in experiment [14]; 38.1 mg/kg in experiment [15]. In [7], this compound displayed an inhibition in vivo at 10 mg/kg of 40.8%. For the same compound, the Activity in [17] was found to be 0.

Take `CN1CCN(C2=Nc3ccccc3CC=C2c2cccnc2)CC1`: the inhibition in vivo at 100 mg/kg in [18] is more than 71%; in experiment [19] it was less than 30%; in experiment [20] it was less than 30%. In [17], this compound registered an Activity of 0.

As to `CN1CCN(C2=Nc3ccccc3CC=C2c2ccc(F)cc2)CC1.Cl.Cl`, the inhibition in vivo at 10 mg/kg was found to be 31% in [21] and 43.3% in [7]. The Control in experiment [1] is 197%; in experiment [11], 400%; in [12] it was 188%; in experiment [16], 306%. Moreover, the inhibition in vivo at 1 mg/kg in experiment [2] was found to be 100%. Further, the ED50 in experiment [5] stood at 0.28 mg/kg; in experiment [6], 21.5 mg/kg; in [8], 4.05 mg/kg; in [9] it was 61 mg/kg; in experiment [14], 8.15 mg/kg; in experiment [15], 14.6 mg/kg. Moreover, the inhibition in vivo at 50 mg/kg in experiment [22] is less than 30%; in experiment [23], more than 70%; in [24], 79.3%.

Compound `CCN1CCN(C2=Nc3ccc(Cl)cc3CC=C2c2ccccc2)CC1.Cl.Cl` yielded an inhibition in vivo at 10 mg/kg in [25] of 31%. The inhibition in vivo at 100 mg/kg in [26] is more than 71%; in experiment [20] it was less than 30%; in [13] it was less than 30%. Besides, the Activity in experiment [27] was 4; in experiment [28] it was 0. Further, the ED50 in [29] is 93.1 mg/kg; in experiment [30], 34.7 mg/kg.

With `CCc1ccc2c(c1)CC=C(c1ccccc1)C(N1CCN(CCO)CC1)=N2.Cl.Cl`, the Activity in experiment [28] stood at 0; in [31], 5. The compound also showed an Inhibition in [32] of less than 30%. Besides, the inhibition in vivo at 100 mg/kg in experiment [13] is less than 30%; in [33], 51%.

(Values after ChEMBL document CHEMBL1124216, “A novel class of potential central nervous system agents. 3-Phenyl-2-(1-piperazinyl)-5H-1-benzazepines” (1988).)
